The subject of this data set is MS2 coat protein. Briefly: apparent Kd, MS2 coat protein; higher = weaker binding; RNA-MaP array; FMN 200 µM where present. An outline of the steps:
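Green signal was scaled to red-channel RNA signal and control-cluster median Fmax, and the apparent Kd was taken as the median of filtered per-cluster binding-curve fits. The binding series used SNAP-549-labelled MS2 coat protein from 0.7 or 1.5 nM, doubling to 3 µM, on designs transcribed by stalled E. coli RNA polymerase on Illumina sequencing-chip clusters. Each series ran without and then with constant ligand in 100 mM Tris-HCl pH 7.5, 80 mM KCl, 4 mM MgCl2, BSA, DTT, yeast tRNA and Tween-20.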

[1] abbreviates: designed as: OFF switch for flavin mononucleotide, no ligand.
The mark [2] stands for this setting: ligand present: flavin mononucleotide, designed as: OFF switch for flavin mononucleotide.
The mark [3] stands for this setting: designed as: ON switch for flavin mononucleotide, no ligand.
Setting [4] is: ligand present: flavin mononucleotide, designed as: ON switch for flavin mononucleotide.

A word on the apparent Kd: it is a dissociation constant that holds for the conditions of the assay.

As to “AACUGCUGCGUUGUGAUUUCUCCACAUGAGGAUCACCCAUGUCAGGAUAUCUUACCUAGCGGACAAGAGAAGGGACAUGACGGU”, the “apparent Kd” value under setting [1] came out at 348 nM and the “apparent Kd” value under setting [2] was determined as 129 nM.
For “UUUUAACAUGAGGAUCACCCAUGUGAGGAUAUCGAAAUUUAUAUUUAUAUUAAUAAUACGAGAAGGCACAUUUU” the same measures were 63 nM and 87 nM.
For “AAACCGUGUGGAGGAUAUGCAGUUGAGGUGAGGUGGCAACUCUAUACGACAGCAGAAGGCCACAUGAGGAUCACCCAUGUAGGU” the same measures were 251 nM and 73.6 nM.
Consider “UCGAUGCGAGGAUAUACUAAGGCAACUACUGCAGCUCAAAAACAUGAGGAUCACCCAUGUAGAAGGCGCAUAUA”, for which the “apparent Kd” value under setting [1] was 16 nM and the “apparent Kd” value under setting [2] was determined as 15.4 nM.
The like results for “CUGGUCUAUGUAGGAUAUGGUGUAUAUGUAUUACCAGAAGGACAUGAGGAUCACCCAUGUGUCGUGGUAUGAGUAGGUGAUGUU” were, in that order, 47.2 nM and 146 nM.
Take “ACAUGAGGAUCACCCAUGUAGAAUGAAGAAGGUAGAUACUUGUGACUCACCCAUGUACAUAGGACUAAGGAUAUUCUAAUAAUU”: the “apparent Kd” value runs as follows: under setting [3], 26.3 nM; under setting [4], 13 nM.
Regarding “AUCGUUAACGAAGGAUAUGGUUACAUGAGGAUCACCCAUGUAUUUUUUGUGAUCUUGUUUAAGUUCCAGAAGGUCGUUAACGUA”, the “apparent Kd” value under setting [1] is 551 nM and the “apparent Kd” value under setting [2] was found to be 710 nM.
In the case of “ACCGUAUGAACAUGAGGAUCACCCAUGUAUCCGAAAAGGAAUGAGGAUAUCGAUAGCAAAGCUAUCGAGAAGGCAUGGGACGGU”, the “apparent Kd” value was 742 nM under setting [3] and 389 nM under setting [4].
For “UUGGACGUCGUAGGAUAUGUAGGAUACUCCUACAUGAGGAUCACCCAUGUUGACAUGGAGGAAGGACAGAAGGACGGUGUCCAU” the same measures were 25.8 nM and 6.46 nM.
“CUGAUGUUAGGAUAUCAGGCGCCCGCCACUAGCAGGGCGCAUGAGAAGGGACAUGAGGAUCACCCAUGUAGUAA”: the “apparent Kd” value was determined as 31.6 nM under setting [1] and 54.5 nM under setting [2].
For “GAGCGCUGUCGAGAGGAUAUGCGGUGAUGGACAUGAGGAUCACCCAUGUUAGCGAUAGCAUUACGGUAGAAGGCUCUACAGCUGC”, the “apparent Kd” value under setting [3] was 33.4 nM and the “apparent Kd” value under setting [4] came out at 15.4 nM.
For “GCGUAAUAGGUGUAGCUAGUCGUGCAAGAAGGGUGGUGAACAUGAGGAUCACCCAUGUGGUCAGUACAGGAUAUUGCUAUACGC” the same measures were 542 nM and 130 nM.
As for “CCGGAAACGGGUAGCUGUACAUGAGGAUCACCCAUGUGAUCAUAGGAUAUGGAUGGUAAUUCCAUCCAGAAGGAUGUCAGCUAC”, the “apparent Kd” value was 216 nM under setting [3] and 715 nM under setting [4].
The like results for “ACCAGGGAUUCAGGAUAUAUUAGCCGAGGCCGCGUAGAAGGGAAAUCCUGACAUGAGGAUCACCCAUGUCGACCCGCCUUCCAA” were, in that order, 43.3 nM and 41.9 nM.
For “AUUAAACAUGAGGAUCACCCAUGUCAACAAAGUCGAGGAUAUGGGCAAAUAAAAUAUGAACCAGAAGGCGAAUAAU”, the “apparent Kd” value is 213 nM under setting [3] and 38.2 nM under setting [4].
As to “AAAAAACAUGAGGAUCACCCAUGUUAGGAUAUGCUAUGGAAAAUAAAAAAUAAACAUAGCAGAAGGAACAAAAA”, the “apparent Kd” value is, setting by setting: under setting [1], 43.4 nM; under setting [2], 48.9 nM.
On to “GGUCUGACAUAAGGAUAUGCUCAGGAUAACUGAGCAGAAGGUAUGUGAAAACAUGAGGAUCACCCAUGUGAUCAAUACAGACCA”, for which the “apparent Kd” value came out at 18.8 nM under setting [3] and 19.5 nM under setting [4].
Take “ACGUAUAGAGGAUAUAGUGAAUAUUACAUGAGGAUCACCCAUGUUCUUCAAAGCAUAUUCCUAGAAGGCUGAUGAA”: the “apparent Kd” value runs as follows: under setting [1], 44.8 nM; under setting [2], 83.6 nM.
On to “UGCUAAUUGUAGAAGGGUGACAUGAGGAUCACCCAUGUGCACGCGCGAUUUACGGCGCGCGUGCCACAGGAUAUACAGUUGAGU”, for which the “apparent Kd” value came out at 58.1 nM under setting [3] and 34.6 nM under setting [4].
With “GUUAAACAUGAGGAUCACCCAUGUAAGGAUAUGCUGCGGUAGAGAUGAAGUGAAUGCAGCAGAAGGUACAAUUG”, the “apparent Kd” value is, setting by setting: under setting [1], 124 nM; under setting [2], 109 nM.
For “CUUUCGUGAGGAUAUCAGUAGUAAAUAAAUAAAAUUACUACUGAGAAGGCACAUGAGGAUCACCCAUGUUCCUC” the same measures were 23.6 nM and 144 nM.
For “GCACGGUAAGUGAGGAUAUACCUCUGGAUACAGAGGUAGAAGGCACAUGAGGAUCACCCAUGUUCCUGCCGUGC” the same measures were 17.2 nM and 92.9 nM.
In the case of “GGAUAGGACAGAGGAUAUACGUGCAAGAGAUACUAGCAAAAUUUCCUCACAUGAGGAUCACCCAUGUAGAAGGCUGUCCUAUCG”, the “apparent Kd” value reads like this: under setting [1], 57.4 nM; under setting [2], 331 nM.
The like results for “UAUAUAUAGUAAGGAUAUGUAUUAAUUUUAGAAACAGAAGGUACUGACAUGAGGAUCACCCAUGUUUUAGUGUGGGCAUGUAGA” were, in that order, 98.3 nM and 147 nM.
With “GGUUGGCGAGGAUAUACAUGAGGAUCACCCAUGUGGUCCUAAAAUAAAAUAAACCUUUGUAGAAGGCGCGGGUC”, the “apparent Kd” value runs as follows: under setting [1], 268 nM; under setting [2], 428 nM.
Take “CUGUAGUCAGGAUAUACAUGAGGAUCACCCAUGUAAAAUUUUAAUUUAAUUUGAAGGUGUAGAAGGGACCAGUU”: the “apparent Kd” value reads like this: under setting [1], 34.3 nM; under setting [2], 32.9 nM.
In the case of “UAGAUGGGAGGAUAUACGUAUAUGCAGGUUCGUGUGGUGCUACAUGAGGAUCACCCAUGUAGAAGGCCCGUCUU”, under setting [2], the “apparent Kd” value is 38.6 nM.
Regarding “AGGUAAGAGUUAAUUGUGACGGUGAGAAGGCAAUAGGUUGUGAUUAACAUGAGGAUCACCCAUGUUGAGGAUAUCACCACCUAC”, the “apparent Kd” value under setting [1] came out at 14.3 nM and the “apparent Kd” value under setting [2] amounted to 80.8 nM.
As for “CAGUUUUGAGGAUAUCCAUCCUCCUACAUGAGGAUCACCCAUGUUUCCCUCUGGGUUUUCGGAGAAGGCAGUUAUC”, the “apparent Kd” value runs as follows: under setting [1], 341 nM; under setting [2], 251 nM.
The like results for “UAUAUGUCAGGAUAUCGAUUGGAAUGGAAUUCGGUUCUGGUUGAGAAGGGACAUGAGGAUCACCCAUGUUUUUC” were, in that order, 27.6 nM and 84.4 nM.
In the case of “AAUACAUGAGGAUCACCCAUGUUAUGUUCAAACAAUAUGAGUGAGGAUAUACUGAGUUAGUUAUGGUAGAAGGCACUGGGUUCA”, the “apparent Kd” value is, setting by setting: under setting [3], 56.3 nM; under setting [4], 36.2 nM.
The like results for “UUGGACGUCGUAGGAUAUGUAGGAUAUUCCUACAUGAGGAUCACCCAUGUUGACAUGGAAGUAGGACAGAAGGACGAUGUCCAU” were, in that order, 497 nM and 23.1 nM.
As to “UUUAUGUAAGGAUAUGCGGGCGGGCGUGUUUAUGUUUGUUUGUAGAAGGUACAUGAGGAUCACCCAUGUAGUGG”, the “apparent Kd” value reads like this: under setting [1], 90.1 nM; under setting [2], 172 nM.
For “CUUUCAUUUUAGGAUAUCGAGUUGGCGAUAGCUCGAGAAGGGAAUACAUGAGGAUCACCCAUGUCGGGUCACGU” the same measures were 177 nM and 173 nM.
For “UCAUACAUGAGGAUCACCCAUGACAUGAGGAUCACCCAUGUGCAGGAUAUACGUGAUAUAAUAUAGUAGAAGGGCAGACCAAAA”, the “apparent Kd” value under setting [1] turned out to be 42.8 nM and the “apparent Kd” value under setting [2] amounted to 55.1 nM.
For “AGACUGCGUAGAAUUAGCAGCUGACAGGAUAUGACAUGAGGAUCACCCAUGUGAACUACAAAGGAUCAGAAGGGUCACGACACA” the same measures were 18.6 nM and 30.3 nM.
Take “UCUACGCGAAUCAAGAUGGAUAGAACAUGAGGAUCACCCAUGUAGGAUAUGCUACACAAAGUGUAGCAGAAGGACAAGCGUAGA”: the “apparent Kd” value stood at 25.1 nM under setting [1] and 35.7 nM under setting [2].

(Values after the EternaBench riboswitch data.)
